Converted amounts (≈) assume the structure as drawn. The source made the active and inactive calls. The rule behind the calls is not given here.
Legend:
Staphylococcus aureus [1] = assay: Antibiotic activity against Staphylococcus aureus 13709 by broth microdilution assay or Alamar blue dye based colorimetric assay; type: functional
Method in brief: (§1)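 Broth microdilution following CLSI standards, read colorimetrically with Alamar Blue. Test compounds were made as 50 mM stocks in DMSO, then serially diluted 2-fold in the test wells from a top final concentration of 500 μM (500, 250, 125, 64, 32 μM and lower). The MIC was taken from this dilution series.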

Staphylococcus aureus [2] = assay: Antibiotic activity against methicillin-resistant Staphylococcus aureus isolate CAIRD148 by broth microdilution assay or Alamar blue dye based colorimetric assay; type: functional
Method in brief: (§2)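 Minimum inhibitory concentration (MIC) by broth microdilution following CLSI standards, with Alamar Blue as the colorimetric reporter. Test compounds were made up as 50 mM stocks in DMSO and serially diluted 2-fold in the test wells. The top final well concentration was 500 μM (500, 250, 125, 64, 32, 16, 8, 4, 2, 1 μM, etc.).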

Bacillus anthracis = assay: Antibiotic activity against Bacillus anthracis by broth microdilution assay or Alamar blue dye based colorimetric assay; type: functional; method in brief: as §2
Staphylococcus aureus [3] = assay: Antibiotic activity against methicillin-resistant Staphylococcus aureus isolate CAIRD142 by broth microdilution assay or Alamar blue dye based colorimetric assay; type: functional; method in brief: as §2
Staphylococcus aureus [4] = assay: Antibiotic activity against methicillin-resistant Staphylococcus aureus isolate CAIRD116 by broth microdilution assay or Alamar blue dye based colorimetric assay; type: functional; method in brief: as §2
Streptococcus pyogenes = assay: Antibiotic activity against Streptococcus pyogenes by broth microdilution assay or Alamar blue dye based colorimetric assay; type: functional; method in brief: as §1
Bacillus subtilis = assay: Antibiotic activity against Bacillus subtilis by broth microdilution assay or Alamar blue dye based colorimetric assay; type: functional; method in brief: as §1
Nakaseomyces glabratus = assay: Antibiotic activity against Candida glabrata by broth microdilution assay or Alamar blue dye based colorimetric assay; type: functional
Candida albicans = assay: Antibiotic activity against Candida albicans by broth microdilution assay or Alamar blue dye based colorimetric assay; type: functional
Staphylococcus aureus [5] = assay: Antibiotic activity against methicillin-resistant Staphylococcus aureus isolate NE277 by broth microdilution assay or Alamar blue dye based colorimetric assay; type: functional; method in brief: as §2
Ribosome [6] = assay: Induction of ribosome stalling assessed as induction of stalling of ribosome at ermBL ORF at 50 uM by extension inhibition assay
Method in brief: (§3)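 Primer extension inhibition was run on an ermBL gene template following the published procedure. Erythromycin, josamycin and tylosin were included in the reaction as references at 50 μM. The test agent was present at 50 or 250 μM.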

[7] = In-vitro inhibition of protein translation using pY71-sfGFP in PUREexpress in vitro protein synthesis system assessed as reduction in cell-free GFP protein translation at 50 uM measured every 20 mins for 2 hrs; type: functional
Method in brief: (§4)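 Cell-free transcription-translation reactions were programmed with the pY71-sfGFP plasmid. The antibiotic solution was dried at the bottom of the tube before the reaction components were added. Erythromycin, josamycin and tylosin served as references at a final 50 μM. Reactions were incubated at 37 °C, with GFP fluorescence (excitation 488 nm, emission 520 nm) read every 20 min for 2 h.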

CCRF-CEM = assay: Growth inhibition of human CCRF-CEM cells at 10 uM incubated for 48 hrs by SRB assay; type: functional; details: read-out: GI
K562 = assay: Growth inhibition of human K562 cells at 10 uM incubated for 48 hrs by SRB assay; type: functional; details: K562, 48 h, read-out: GI
Stromelysin-1 = Stromelysin-1 (Homo sapiens, UniProt P08254); assay: Inhibition of MMP3 (unknown origin)
Sequence of Stromelysin-1 (P08254 whole entry): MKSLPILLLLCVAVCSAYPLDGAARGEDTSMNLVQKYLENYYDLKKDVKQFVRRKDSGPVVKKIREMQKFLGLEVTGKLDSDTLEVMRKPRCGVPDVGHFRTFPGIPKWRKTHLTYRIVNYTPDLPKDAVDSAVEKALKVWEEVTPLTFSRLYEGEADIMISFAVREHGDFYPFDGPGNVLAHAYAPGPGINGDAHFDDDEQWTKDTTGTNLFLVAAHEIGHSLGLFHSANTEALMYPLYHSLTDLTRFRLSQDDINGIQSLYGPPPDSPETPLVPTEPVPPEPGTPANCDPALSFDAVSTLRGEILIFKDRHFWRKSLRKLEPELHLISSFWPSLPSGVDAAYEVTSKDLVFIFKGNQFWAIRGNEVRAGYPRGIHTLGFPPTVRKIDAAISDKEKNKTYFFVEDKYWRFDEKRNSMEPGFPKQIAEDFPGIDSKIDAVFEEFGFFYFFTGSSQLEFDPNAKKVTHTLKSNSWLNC

Ribosome [8] = assay: Induction of ribosome stalling (unknown origin) assessed as induction of stalling of ribosome at ermBL ORF at 250 uM by extension inhibition assay; method in brief: as §3
[9] = In-vitro inhibition of protein translation using pY71-sfGFP in PUREexpress in vitro protein synthesis system assessed as reduction in cell-free GFP protein translation at 250 uM measured every 20 mins for 2 hrs; type: functional; method in brief: as §4
RPMI-8226 [10] = assay: Cytotoxicity human RPMI8226 cells assessed as cell lethality at 10 uM incubated for 48 hrs by SRB assay; type: functional
Method in brief: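 Single-dose (10 μM) screen run by the NCI Developmental Therapeutics Program across its 60 cell-line panel. Read as percent growth inhibition.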

RPMI-8226 [11] = assay: Growth inhibition of human RPMI8226 cells at 10 uM incubated for 48 hrs by SRB assay; type: functional; details: RPMI-8226, 48 h, read-out: GI

Compound: C[C@@H]1CCCCCCCCC[C@H](OC(=O)CCC(=O)O)C(=O)C[C@@H](SC[C@@H](O)C(=O)O)C(=O)O1
- MIC (Staphylococcus aureus [1]): 8 µM (≈ 4.04 µg/mL)
- MIC (Staphylococcus aureus [2]): 16 µM
- MIC (Bacillus anthracis): 16 µM (≈ 8.07 µg/mL)
- MIC (Staphylococcus aureus [3]): 32 µM
- MIC (Staphylococcus aureus [4]): 32 µM
- MIC (Streptococcus pyogenes): 250 µM (≈ 126 µg/mL)
- MIC (Bacillus subtilis): 64 µM (≈ 32.3 µg/mL)
- MIC (Nakaseomyces glabratus): 64 µM (≈ 32.3 µg/mL)
- MIC (Candida albicans): > 250 µM
- MIC (Staphylococcus aureus [5]): 16 µM (≈ 8.07 µg/mL)

Compound: CC[C@H]1OC(=O)C[C@@H](O)[C@H](C)[C@@H](O[C@@H]2O[C@H](C)[C@@H](O[C@H]3C[C@@](C)(O)[C@@H](O)[C@H](C)O3)[C@H](N(C)C)[C@H]2O)[C@@H](CC=O)C[C@@H](C)C(=O)/C=C/C(C)=C/[C@@H]1CO[C@@H]1O[C@H](C)[C@@H](O)[C@@H](OC)[C@H]1OC
- Activity (Ribosome [6]): Active
- translation inhibition (active/not active) [7]: Active

Compound: C[C@H]1OC(=O)/C=C/C(=O)[C@@H](OC(=O)CCC(=O)O)CCCCCCCC[C@@H]1O
- MIC (Staphylococcus aureus [1]): 16 µM (≈ 6.38 µg/mL)
- MIC (Bacillus anthracis): 16 µM (≈ 6.38 µg/mL)
- inhibition of growth at 10 µM (CCRF-CEM): 48%
- MIC (Streptococcus pyogenes): 64 µM (≈ 25.5 µg/mL)
- inhibition of growth at 10 µM (K562): 46%
- MIC (Bacillus subtilis): 64 µM (≈ 25.5 µg/mL)
- MIC (Nakaseomyces glabratus): 64 µM (≈ 25.5 µg/mL)
- MIC (Candida albicans): 125 µM (≈ 49.8 µg/mL)

Compound: C[C@H]1COc2c(N3CCN(C)CC3)c(F)cc3c(=O)c(C(=O)O)cn1c23.C[C@H]1COc2c(N3CCN(C)CC3)c(F)cc3c(=O)c(C(=O)O)cn1c23.O [LEVOFLOXACIN]
- MIC (Staphylococcus aureus [2]): > 16 µg/mL
- MIC (Staphylococcus aureus [3]): 0.25 µg/mL
- MIC (Staphylococcus aureus [4]): > 16 µg/mL

Compound: C[C@@H]1CCCCCCCCC[C@H](O)C(=O)C[C@@H](SC[C@@H](O)C(=O)O)C(=O)O1
- IC50 (Stromelysin-1): 100 µM
- Activity (Ribosome [8]): inactive
- Activity (Ribosome [6]): inactive
- MIC (Staphylococcus aureus [1]): 2 µM (≈ 0.809 µg/mL)
- MIC (Staphylococcus aureus [2]): 2 µM
- MIC (Bacillus anthracis): 8 µM (≈ 3.24 µg/mL)
- MIC (Staphylococcus aureus [3]): 4 µM
- inhibition [9]: inactive
- MIC (Staphylococcus aureus [4]): 2 µM
- MIC (Streptococcus pyogenes): 8 µM (≈ 3.24 µg/mL)
- inhibition of growth at 10 µM (K562): 85%
- MIC (Bacillus subtilis): 32 µM (≈ 12.9 µg/mL)
- translation inhibition (active/not active) [7]: inactive
- MIC (Nakaseomyces glabratus): 16 µM (≈ 6.47 µg/mL)
- MIC (Candida albicans): 64 µM (≈ 25.9 µg/mL)
- MIC (Staphylococcus aureus [5]): 2 µM (≈ 0.809 µg/mL)
- Activity (RPMI-8226 [10]): 2.4%

Compound: C[C@H]1c2cccc(O)c2C(=O)C2=C(O)[C@]3(O)C(=O)C(C(N)=O)=C(O)[C@@H](N(C)C)[C@@H]3[C@@H](O)[C@@H]21.O [DOXYCYCLINE]
- MIC (Staphylococcus aureus [2]): 0.25 µg/mL
- MIC (Staphylococcus aureus [3]): 16 µg/mL
- MIC (Staphylococcus aureus [4]): 8 µg/mL

Compound: CCC[C@@H]1C[C@@H](C(=O)N[C@@H]([C@H]2O[C@H](SC)[C@H](O)[C@@H](O)[C@H]2O)[C@H](C)Cl)N(C)C1 [CLINDAMYCIN]
- MIC (Staphylococcus aureus [2]): > 16 µg/mL
- MIC (Staphylococcus aureus [3]): > 16 µg/mL
- MIC (Staphylococcus aureus [4]): > 16 µg/mL

Compound: Cc1nnc(SCC2=C(C(=O)O)N3C(=O)[C@@H](NC(=O)Cn4cnnn4)[C@H]3SC2)s1 [CEFAZOLIN]
- MIC (Staphylococcus aureus [2]): 256 µg/mL
- MIC (Staphylococcus aureus [3]): 256 µg/mL
- MIC (Staphylococcus aureus [4]): 256 µg/mL

Compound: C[C@@H]1CC(O)CCCCCCC[C@H](OC(=O)CCC(=O)O)C(=O)/C=C/C(=O)O1 (some centres not stated)
- MIC (Staphylococcus aureus [1]): 32 µM (≈ 12.8 µg/mL)
- MIC (Bacillus anthracis): 64 µM (≈ 25.5 µg/mL)
- MIC (Streptococcus pyogenes): 125 µM (≈ 49.8 µg/mL)
- MIC (Bacillus subtilis): 250 µM (≈ 99.6 µg/mL)
- MIC (Nakaseomyces glabratus): > 1000 µM
- MIC (Candida albicans): > 1000 µM

Compound: CO[C@@H]1[C@@H](O[C@@H]2O[C@H](C)[C@@H](O[C@H]3C[C@@](C)(O)[C@@H](OC(=O)CC(C)C)[C@H](C)O3)[C@H](N(C)C)[C@H]2O)[C@@H](CC=O)C[C@@H](C)[C@@H](O)/C=C/C=C/C[C@@H](C)OC(=O)C[C@H]1OC(C)=O
- Activity (Ribosome [6]): Active
- translation inhibition (active/not active) [7]: Active

Compound: C[C@@H]1CCCCCCCCC[C@H](OC(=O)CCC(=O)O)C(=O)/C=C/C(=O)O1
- IC50 (Stromelysin-1): 50 µM
- MIC (Staphylococcus aureus [1]): 8 µM (≈ 3.06 µg/mL)
- MIC (Staphylococcus aureus [2]): 16 µM
- MIC (Bacillus anthracis): 16 µM (≈ 6.12 µg/mL)
- MIC (Staphylococcus aureus [3]): 16 µM
- MIC (Staphylococcus aureus [4]): 16 µM
- MIC (Streptococcus pyogenes): 125 µM (≈ 47.8 µg/mL)
- inhibition of growth at 10 µM (RPMI-8226 [11]): 48%
- MIC (Bacillus subtilis): 32 µM (≈ 12.2 µg/mL)
- MIC (Nakaseomyces glabratus): 125 µM (≈ 47.8 µg/mL)
- MIC (Candida albicans): 250 µM (≈ 95.6 µg/mL)
- MIC (Staphylococcus aureus [5]): 16 µM (≈ 6.12 µg/mL)

Compound: CC[C@H]1OC(=O)[C@H](C)[C@@H](O[C@H]2C[C@@](C)(OC)[C@@H](O)[C@H](C)O2)[C@H](C)[C@@H](O[C@@H]2O[C@H](C)C[C@H](N(C)C)[C@H]2O)[C@](C)(O)C[C@@H](C)C(=O)[C@H](C)[C@@H](O)[C@]1(C)O [ERYTHROMYCIN]
- Activity (Ribosome [6]): Active
- MIC (Staphylococcus aureus [2]): > 32 µg/mL
- MIC (Staphylococcus aureus [3]): > 32 µg/mL
- MIC (Staphylococcus aureus [4]): > 32 µg/mL
- translation inhibition (active/not active) [7]: Active

Compound: C[C@H]1OC(=O)/C=C/[C@@H](O)[C@@H](O)CCCCCCCC[C@@H]1O
- IC50 (Stromelysin-1): 150 µM
- MIC (Staphylococcus aureus [1]): 64 µM (≈ 19.2 µg/mL)
- MIC (Bacillus anthracis): 250 µM (≈ 75.1 µg/mL)
- inhibition of growth at 10 µM (CCRF-CEM): 38%
- MIC (Streptococcus pyogenes): 500 µM (≈ 150 µg/mL)
- MIC (Bacillus subtilis): > 1000 µM
- MIC (Nakaseomyces glabratus): > 1000 µM
- MIC (Candida albicans): > 1000 µM
